Reference: ChEMBL document CHEMBL4680218, “Design and synthesis of tripeptidyl furylketones as selective inhibitors against the β5 subunit of human 20S proteasome” (Eur J Med Chem, 2020)

Columns and labels:
[1] = biological target: T1, Proteasome Macropain subunit MB1 (Homo sapiens) (UniProt P28074); assay: Inhibition of chymotrypsin-like activity of human 20S proteasome beta5 subunit at 50 uM using Suc-LLVY-Glo as substrate incubated for 2 hrs followed by substrate addition and measured for 10 mins by bioluminescent assay relative to control; conditions: time 130.0 min
T1 sequence (whole entry): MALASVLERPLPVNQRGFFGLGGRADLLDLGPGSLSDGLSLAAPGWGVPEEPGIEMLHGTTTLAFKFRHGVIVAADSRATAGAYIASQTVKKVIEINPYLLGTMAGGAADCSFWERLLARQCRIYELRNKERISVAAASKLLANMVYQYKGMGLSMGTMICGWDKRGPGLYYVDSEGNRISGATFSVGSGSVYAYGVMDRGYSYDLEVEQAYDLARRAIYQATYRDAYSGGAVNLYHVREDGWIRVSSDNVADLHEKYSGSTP
Outline: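 Human constitutive 20S proteasome (1 µg/mL) was incubated with compound for 2 h at 25 °C in 10 mM HEPES pH 7.6 with 1% DMSO final. Suc-LLVY-Glo substrate was then added, and luminescence was read over 10 min. Inhibition rate was calculated against the uninhibited signal.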

[2] = biological target: T2, Proteasome Macropain subunit MB1 (Homo sapiens, UniProt P28074); assay: Inhibition of chymotrypsin-like activity of human 20S proteasome beta5 subunit using Suc-LLVY-Glo as substrate incubated for 2 hrs followed by substrate addition and measured for 10 mins by bioluminescent assay
T2 sequence (P28074 whole entry): T1 sequence (whole entry)
Outline: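 Human constitutive 20S proteasome (1 μg/mL) was combined with compound serially diluted in 10 mM HEPES pH 7.6, with final DMSO 1% (v/v). After 2 h at 25 °C, Suc-LLVY-Glo (CT-L), Z-LRR-Glo (T-L) or Z-nLPnLD-Glo (C-L) reagent was added. Luminescence was read over 10 min, and IC50 was taken from inhibition rates.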

A549 = assay: Cytotoxicity against human A549 cells assessed as reduction in cell viability after 72 hrs by Cell Titer-Glo assay; type: functional, cell-based; conditions: A549, 72 h
Outline: (§1)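 Cells were cultured in their respective media with 10% FBS, seeded from log phase at 1000 cells/well, and given compound after 18–24 h. After 72 h, an equal volume of CellTiter-Glo reagent was added and luminescence was read at 37 °C. IC50 came from dose-response curve fits; values are mean ± SD of three independent experiments, each in biological triplicate.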

[3] = Cytotoxicity against human PC3M1E8 cells assessed as reduction in cell viability after 72 hrs by Cell Titer-Glo assay; type: functional, cell-based; conditions: PC3M1E8, 72 h; outline: as §1
HT-29 = assay: Cytotoxicity against human HT-29 cells assessed as reduction in cell viability after 72 hrs by Cell Titer-Glo assay; type: functional, cell-based; conditions: HT-29, 72 h; outline: as §1
HEK293 = assay: Cytotoxicity against human HEK293 cells assessed as reduction in cell viability after 72 hrs by Cell Titer-Glo assay; type: cell-based; conditions: HEK293, 72 h; outline: as §1
HeLa = assay: Cytotoxicity against human HeLa cells assessed as reduction in cell viability after 72 hrs by Cell Titer-Glo assay; type: functional, cell-based; outline: as §1
A-375 = assay: Cytotoxicity against human A-375 cells assessed as reduction in cell viability after 72 hrs by Cell Titer-Glo assay; type: functional, cell-based; conditions: A-375, 72 h; outline: as §1
BGC-823 = assay: Cytotoxicity against human BGC-823 cells assessed as reduction in cell viability after 72 hrs by Cell Titer-Glo assay; type: functional, cell-based; conditions: BGC-823, 72 h; outline: as §1
HCT-116 [4] = assay: Cell cycle arrest in human HCT-116 cells assessed as accumulation at G1 phase at 1 uM after 24 hrs by propidium iodide staining based flow cytometric analysis (reference value: 29%); type: functional
HCT-116 [5] = assay: Cytotoxicity against human HCT-116 cells assessed as reduction in cell viability after 72 hrs by Cell Titer-Glo assay; type: functional, cell-based; conditions: HCT-116, 72 h; outline: as §1
HCT-116 [6] = assay: Cell cycle arrest in human HCT-116 cells assessed as accumulation at G2/M phase at 1 uM after 24 hrs by propidium iodide staining based flow cytometric analysis (reference value: 21%); type: functional
HCT-116 [7] = assay: Cell cycle arrest in human HCT-116 cells assessed as accumulation at S phase at 1 uM after 24 hrs by propidium iodide staining based flow cytometric analysis (reference value: 50%); type: functional
[8] = biological target: T1, Proteasome Macropain subunit MB1 (Homo sapiens); assay: Reversible inhibition of human 20S proteasome beta5 subunit assessed as residual enzyme activity using Suc-LLVY-Glo as substrate preincubated for 2 hrs followed by compound washout and further incubated for 4 hrs followed by substrate addition and measured after 10 mins by bioluminescent assay relative to control
Outline: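 Human 20S proteasome (8 μg/mL) was pre-incubated with inhibitor for 2 h at 25 °C. Samples were then washed five times in assay buffer on 100 kDa cut-off centrifugal filters (14,000 g, 5 min each) and recovered. After a further 4 h at 25 °C, Suc-LLVY-Glo was added and luminescence was read after 10 min. Unwashed samples held an extra 4 h served as the standard.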

| inhibition [1] [%] | IC50 [2] [µM] | Structure (SMILES) | further results |
| --- | --- | --- | --- |
| > 50 | 4.16 | COC[C@H](NC(=O)[C@H](Cc1ccccc1)NC(=O)OCc1ccccc1)C(=O)N[C@@H](CC(C)C)C(=O)c1ccco1 | – |
| > 50 | 3.12 | Cc1ccc(S(=O)(=O)N[C@@H](CC(=O)NCC(C)C)C(=O)N[C@@H](C)C(=O)N[C@@H](CC(C)C)C(=O)c2ccco2)cc1 | – |
| > 50 | > 50 | COc1ccc(C[C@H](NC(=O)[C@H](Cc2ccccc2)NC(=O)c2ccccc2OC)C(=O)N[C@@H](CC(C)C)C(=O)c2ccco2)cc1 | – |
| > 50 | 45.6 | CC(C)C[C@H](NC(=O)[C@H](C)NC(=O)[C@H](Cc1ccccc1)NC(=O)OC(C)(C)C)C(=O)c1ccco1 | – |
| > 50 | > 50 | COc1ccc(C[C@H](NC(=O)[C@H](Cc2ccccc2)NC(=O)c2cnccn2)C(=O)N[C@@H](CC(C)C)C(=O)c2ccco2)cc1 | – |
| > 50 | 0.68 | COC[C@H](NC(=O)[C@H](CC(=O)NCC(C)C)NS(=O)(=O)c1ccc(C)cc1)C(=O)N[C@@H](CC(C)C)C(=O)c1ccco1 | IC50 (A549): 17.6 µM; IC50 [3]: 3.73 µM; IC50 (HT-29): 4.85 µM; IC50 (HEK293): > 50 µM; IC50 (HeLa): 2.47 µM; IC50 (A-375): 2.61 µM; IC50 (BGC-823): 3.96 µM; Activity (HCT-116 [4]): 27%; IC50 (HCT-116 [5]): 1.67 µM; Activity (HCT-116 [6]): 43%; Activity (HCT-116 [7]): 30% |
| > 50 | 8.25 | COc1ccc(C[C@H](NC(=O)c2cnccn2)C(=O)N[C@@H](Cc2ccc(O)cc2)C(=O)N[C@@H](CC(C)C)C(=O)c2ccco2)cc1 | – |
| > 50 | 6.3 | Cc1ccc(S(=O)(=O)N[C@@H](CC(=O)NCCC(C)C)C(=O)N[C@@H](C)C(=O)N[C@@H](CC(C)C)C(=O)c2ccco2)cc1 | – |
| > 50 | > 50 | CC(C)C[C@H](NC(=O)[C@H](C)NC(=O)[C@H](Cc1ccccc1)NC(=O)OCc1ccccc1)C(=O)c1ccco1 | – |
| – | – | CC(C)C[C@H](NC(=O)[C@H](Cc1ccccc1)NC(=O)c1cnccn1)B(O)O | Activity [8]: 80% |
| > 50 | 13.9 | CC(=O)N[C@@H](Cc1ccccc1)C(=O)N[C@@H](Cc1ccc(O)cc1)C(=O)N[C@@H](CC(C)C)C(=O)c1ccco1 | – |
| > 50 | > 50 | CC(C)C[C@H](NC(=O)[C@H](Cc1ccc(Cl)cc1)NC(=O)[C@H](Cc1ccccc1)NC(=O)OCc1ccccc1)C(=O)c1ccco1 | – |
| > 50 | 14.3 | COC[C@H](NC(=O)[C@H](Cc1ccccc1)NC(=O)OC(C)(C)C)C(=O)N[C@@H](CC(C)C)C(=O)c1ccco1 | – |
